High-throughput results as filed in PubChem.
VIM-2 inh: VIM-2 metallo-beta-lactamase inhibitors, primary screen, biochemical, epi-absorbance readout, Pseudomonas aeruginosa enzyme. purified VIM-2, nitrocefin hydrolysis, epi-absorbance fluorescence. inhibition, % at 5.6 µM. 0.89% of 290,000 active. AID 1527, 2009;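 active = inhibition above the mean of all tested compounds plus 3 SD, cutoff set per screening run, cut at about 7.5% in these data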;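 also: red hydrolysis product quenches plate fluorescence so inhibitors raise well fluorescence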
ATG4B inhibitor: ATG4B protease inhibitors, primary screen, biochemical, fluorescence, uHTS. ATG4B cleavage of LC3-PLA2, NBD-HPC fluorescence, 1 h. AID 504462, 2011. 0.51% of 340,000 active. inhibition, % at 8.33 µM; in the data active = inhibition above about 40%
Target sequence (Q9Y4P1 whole entry, looked up): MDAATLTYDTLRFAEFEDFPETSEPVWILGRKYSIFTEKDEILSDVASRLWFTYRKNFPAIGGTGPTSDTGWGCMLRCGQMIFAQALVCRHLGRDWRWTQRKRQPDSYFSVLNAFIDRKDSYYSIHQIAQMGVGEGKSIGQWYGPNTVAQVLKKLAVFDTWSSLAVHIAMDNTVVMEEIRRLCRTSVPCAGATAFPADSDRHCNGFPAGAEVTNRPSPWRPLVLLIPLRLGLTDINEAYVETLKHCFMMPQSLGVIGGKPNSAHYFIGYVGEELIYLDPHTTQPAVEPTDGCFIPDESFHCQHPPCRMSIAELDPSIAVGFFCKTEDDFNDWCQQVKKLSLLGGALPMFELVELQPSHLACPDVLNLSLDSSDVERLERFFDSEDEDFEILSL
PvdQ acylase: P. aeruginosa PvdQ acylase inhibitors, primary screen, biochemical, fluorescence, plate reader and imaging, single point; PvdQ acylase [Pseudomonas aeruginosa LESB58]; purified PvdQ acylase; inhibition, % at 10 µM; 0.063% of 340,000 active; AID 488965, 2010; in the data active = inhibition above about 30%, passing the limit was not always enough
HKDC1 inh: HKDC1 hexokinase inhibitors, primary screen, biochemical, fluorescence, uHTS; AID 493160, 2011; inhibition, % at 20 µM; 0.16% of 340,000 active; recombinant HKDC1, G6PDH/diaphorase resazurin coupled fluorescence;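 active = inhibition above about 35% when tested at 20 µM, limit read from the data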
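Test system: recombinant HKDC1 (HK5) hexokinase enzyme, produced in-house / Doses: 20 µM test compound, 1% DMSO / Timing: 90 min, room temperature / Detection: G6PDH/diaphorase-coupled fluorescence, 1 mM NADP, 100 µM resazurin, 525/613 nm / Control set: DMSO wells with and without enzyme mix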
IMP-1 inh: IMP-1 metallo-beta-lactamase inhibitors, primary screen, biochemical, epi-absorbance readout, Pseudomonas aeruginosa enzyme | metallo-beta-lactamase IMP-1 (Pseudomonas aeruginosa) | inhibition, % at 5.6 µM | 0.45% of 290,000 active | purified IMP-1, nitrocefin hydrolysis, epi-absorbance fluorescence | AID 1556, 2009;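 active = inhibition above the mean plus 3 SD of all compounds in the same screening run, cut at about 4.5% in these data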
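System: purified IMP-1; amount: IMP-1 0.2 nM before substrate addition; compound: single dose, 5.6 µM; times: 25 °C, 15 min preincubation, 25 min reaction; signal: Epi-absorbance via hydrolysed-nitrocefin quenching of white-plate fluorescence, 480/530 nm, EDTA stop; benchmarks: DMSO with and without IMP-1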
MIN6 prolif: inducers of MIN6 beta-cell proliferation, primary screen, ATP luminescence, uHTS. 0.29% of 330,000 active. proliferation, % at 10 µM. MIN6 cells proliferation, ATPlite luminescence, 48 h; cells starved in 0.2% serum; 100% = growth in 10% serum;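 active = compounds whose signal lies at least 3.5 SD above the mean of all wells on their plate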
Large screens that a line does not name were inactive. Only some compounds are listed: those with a hit (about 2% of all), similar ones and a draw of the others.

CCCc1cc(=O)oc2cc(OCC(=O)NCC(O)c3ccccc3)ccc12 (stereo not drawn)	IMP-1 inh 42
c1coc(-c2nc(-c3ccco3)c(-c3ccco3)nc2-c2ccco2)c1	HKDC1 inh 68
COc1ccccc1NNC(=O)c1cccnc1Oc1ccccc1	none
CCOC(=O)c1cnc2c(C)c(C)ccc2c1NCCN1CCOCC1	VIM-2 inh 8.6
O=C(NC(NC(=O)c1ccccc1)c1cccc([N+](=O)[O-])c1)c1ccccc1	none
Oc1c(C=Nc2cccc3cccnc23)sc2ccccc12	VIM-2 inh 9.7 (no result: ATG4B inhibitor, PvdQ acylase, HKDC1 inh)
Cc1noc(C)c1CN1C(=O)c2ccccc2C1=O	IMP-1 inh 4.8
Cc1c2c(n3c(nc4ccccc43)c1C#N)N(CCN(C)C)CC2	VIM-2 inh 11
Cc1ccc(-c2nc3ccsc3c(=O)o2)cc1	PvdQ acylase 66
CN(C)C(=O)CN1C(=O)C2CC=C(Cl)CC2C1=O (stereo not drawn)	none
COc1ccc(C(=O)Nc2nnc(-c3ccco3)s2)cc1	IMP-1 inh 7.3
O=C(c1ccccc1)[C@H]1[C@H](c2ccccc2)[C@@]2(N=C(c3ccccc3)OC2=O)C2c3ccccc3C=NN21 (stereo partly drawn)	none (no result: ATG4B inhibitor, PvdQ acylase, HKDC1 inh)
O=C(NC(=S)Nc1ccc(N2CCOCC2)cc1)c1cccc(Cl)c1Cl	none
CCCCCCNc1c([N+](=O)[O-])c(=O)sc2ccccc12	none
Cc1sc2ncnc(N3CCN(Cc4ccccc4)CC3)c2c1-c1ccccc1	none
COc1ccc(/C=N/NC(=O)C(N)=O)c(OC)c1OC	IMP-1 inh 8.4
Cc1onc(-c2ccccc2)c1C(=O)Nc1ccc(Br)cc1Cl	none
CC(C)=NOC(=O)c1ccc(-c2ccccc2)cc1	none
CCN1CCN(c2ccc(NC(=O)c3ccc4c(c3)[nH]c(=O)n4Cc3ccc(OC)cc3)cc2)CC1	VIM-2 inh 11.1
Cc1ccc(C2C(C(=O)c3cccs3)=C(O)C(=O)N2c2nnc(C)s2)cc1 (stereo not drawn)	VIM-2 inh 19.5, IMP-1 inh 19.7
COc1ccc(CN(Cc2ccc(C(=O)O)cc2)C(=S)Nc2cccc(C)c2)cc1OC	none
COC(=O)[C@H](CC(C)C)NC(=O)Cn1cnc2c(NCc3ccccc3)ncnc21	none (no result: VIM-2 inh, IMP-1 inh, MIN6 prolif)
CNc1ncc(Cc2ccccc2)s1	IMP-1 inh 40
O=C(OCc1ccc(F)cc1)c1ccc2c(c1)-c1ccccc1C2=O	IMP-1 inh 4.6
COc1cc(C(=O)Nc2nnc(SCC(=O)NCC3CCCO3)s2)cc(OC)c1OC (stereo not drawn)	none
O=C(CCN1C(=O)c2ccccc2C1=O)NCc1ccc(Cl)cc1	none
NS(=O)(=O)c1ccc(NC(=S)NNC(=O)c2ccc(Br)o2)cc1	IMP-1 inh 5.2
COc1ccc(C)cc1S(=O)(=O)n1c([N+](=O)[O-])cnc1C	none
NCCCC[C@H]1NC(=O)[C@H](CCC(=O)O)NC(=O)c2cc([N+](=O)[O-])cc(I)c2OCC[C@@H](C(N)=O)NC1=O	ATG4B inhibitor 44 (no result: PvdQ acylase)
O=C(COC(=O)CCN1C(=O)/C(=C\C=C\c2ccccc2)SC1=S)Nc1ccc(Br)cc1	IMP-1 inh 5.5
COC(=O)c1ccc(=O)c2nc3/c(=C/O)c(O)cc(=O)c3[nH]c12	VIM-2 inh 18 (no result: MIN6 prolif)
COc1ccccc1N1CCN(c2nc(C)nc3c2oc2ccccc23)CC1	ATG4B inhibitor 45.2 (no result: MIN6 prolif)
Nc1o[nH]c(=O)c1C1CCCCC1	none (no result: VIM-2 inh, IMP-1 inh, MIN6 prolif)
CC1CCc2c(cnc3ncnn23)C1 (stereo not drawn)	none
O=[N+]([O-])c1nn(-c2ccc(Cl)cc2)n(O)c1=NCc1ccccc1	PvdQ acylase 41
O=[N+]([O-])c1ccc(N2CCSCC2)cc1	PvdQ acylase 54.3
COc1ccccc1C(=O)Nc1c2c(nn1-c1ccc(Cl)cc1)CS(=O)(=O)C2	IMP-1 inh 10.5
Cc1cccc(-n2c(-c3csc(C)c3)n[nH]c2=S)c1	VIM-2 inh 7.7
O=C(C=Cc1ccco1)c1cc(Cl)ccc1O	PvdQ acylase 45 (no result: VIM-2 inh, IMP-1 inh, MIN6 prolif)
Cc1ccccc1NC(=O)c1nnn(-c2ccc3c(c2)OCCO3)c1N	none
C#CCOCCOCCOCCNc1nc(N2CCN(C(=O)[C@H]([C@@H](C)CC)n3cc([C@@H](N)CO)nn3)CC2)nc(N2CCN(C(=O)[C@H](Cc3cc4ccccc4[nH]3)n3cc([C@@H](N)C(C)CC)nn3)CC2)n1 (stereo partly drawn)	IMP-1 inh 7.0 (no result: ATG4B inhibitor, PvdQ acylase, HKDC1 inh)
COc1cc(C2c3sc(=O)[nH]c3SC3C4CCC(C4)C23)ccc1O (stereo not drawn)	VIM-2 inh 8.8
O=C(COC(=O)Cc1c(F)cccc1Cl)NC1CCS(=O)(=O)C1 (stereo not drawn)	none (no result: VIM-2 inh, IMP-1 inh)
CCO[C@H]1OC(C(=O)N2CCOCC2)=C[C@@H](c2coc3ccccc3c2=O)[C@@H]1CCCO	none
NC(=O)c1cc(N=Nc2c(N)[nH]n(-c3c(Cl)cc(Cl)cc3Cl)c2=O)ccc1Cl	none
CSc1nc2c(c(-c3ccc(O)cc3)c1C#N)CCC2	VIM-2 inh 7.8
NC(=O)CSc1nnc(-c2cccs2)n1Cc1ccco1	none
NS(=O)(=O)c1ccc(NC(=S)NC(=O)c2ccc(-c3ccccc3)cc2)cc1	IMP-1 inh 5.5
Cc1cc(C)c2ccc(C(=O)O)nc2c1O	VIM-2 inh 9.7
CC1(C)CC(=O)C2=C(C1)OC(N)=C(C#N)C2CCc1ccccc1 (stereo not drawn)	IMP-1 inh 4.7
O=C(O)CC(NC(=O)CC(c1ccccc1)c1ccccc1)c1cccc([N+](=O)[O-])c1 (stereo not drawn)	none
CCN(CC)P(=O)(Nc1ccccc1Br)c1ccc(N(C)C)cc1NC(=O)c1ccco1 (stereo not drawn)	none
CC(C)Oc1ccc(Nc2ncnc3ccccc23)cc1	PvdQ acylase 31.3
CN(C)S(=O)(=O)c1cccc(COc2ncnc3c(Cl)cc(Cl)cc23)c1	none
O=C(CCS(=O)(=O)c1ccc(F)cc1)N1CCOCC1	none
CC(C)/C(=N\NS(=O)(=O)c1ccc(Br)cc1)c1cccs1	none
COc1ccc(C2C(C(=O)c3cccs3)=C(O)C(=O)N2c2cccc(C)n2)cc1 (stereo not drawn)	none
COc1ccc(C(=O)Nc2nnc(SCC(=O)NCc3ccco3)s2)c(OC)c1	VIM-2 inh 11.1
CC(=O)Nc1ccc(NC(=O)C(C)Sc2nc3ccccc3c(=O)n2Cc2ccco2)cc1 (stereo not drawn)	none (no result: VIM-2 inh, IMP-1 inh)
COC(=O)C1CCN(C(=O)CN2C(=O)NC(CC(C)C)C2=O)CC1 (stereo not drawn)	none (no result: VIM-2 inh, IMP-1 inh)
COc1ccc(Nc2c3ccccc3nc3ccccc23)cc1	VIM-2 inh 9.2
